From PubChem
This is a sample that favours compounds with a hit; in the whole collection about 3.1% have one here.
SENP8 block-1: blocks the human protease SENP8; purified SENP8, Z-RLRGG-aminoluciferin cleavage, luminescence; actives 1.2% (n = 330,000); AID 2540; inhibition, % at 10 µM; Q96LD8; in the data active = inhibition above about 50%
UBC13 polyUb: human UBC13 polyubiquitination inhibition | inhibition, % at 20 µM | AID 485273 | actives 0.47% (n = 330,000) | UBC13 polyubiquitin chain formation, TR-FRET; in the data active = inhibition above about 45%, passing the limit was not always enough
SENP6 block: blocks the human protease SENP6; Recombinant SENP6 catalytic domain, aminoluciferin luminescence; inhibition, % at 10 µM; actives 1.8% (n = 330,000); AID 2599;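 active = inhibition above about 50% at the single tested dose, limit read from the data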;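 also: plate controls were DMSO wells with enzyme for no effect and DMSO wells lacking enzyme for full effect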
SENP8 block-2: inhibitors of human SENP8 protease | Q96LD8 | recombinant SENP8, Nedd8 substrate fluorescence | inhibition, % at 20 µM | actives 0.64% (n = 360,000) | AID 602440; in the data active = inhibition mostly above about 40%, no sharp cut-off; inactive = mostly below about 27%
Apaf-1 inh: human Apaf-1 inhibition; inhibition, % at 20 µM; O14727; reconstituted apoptosome caspase-3 activity, DEVD-Rh110 fluorescence; AID 489030; actives 0.71% (n = 330,000); active = inhibition of at least 40% at 20 µM;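 also: plate controls were DMSO wells for no effect and DEVD-CHO caspase inhibitor wells for full effect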
Target sequence (O14727 whole entry, looked up): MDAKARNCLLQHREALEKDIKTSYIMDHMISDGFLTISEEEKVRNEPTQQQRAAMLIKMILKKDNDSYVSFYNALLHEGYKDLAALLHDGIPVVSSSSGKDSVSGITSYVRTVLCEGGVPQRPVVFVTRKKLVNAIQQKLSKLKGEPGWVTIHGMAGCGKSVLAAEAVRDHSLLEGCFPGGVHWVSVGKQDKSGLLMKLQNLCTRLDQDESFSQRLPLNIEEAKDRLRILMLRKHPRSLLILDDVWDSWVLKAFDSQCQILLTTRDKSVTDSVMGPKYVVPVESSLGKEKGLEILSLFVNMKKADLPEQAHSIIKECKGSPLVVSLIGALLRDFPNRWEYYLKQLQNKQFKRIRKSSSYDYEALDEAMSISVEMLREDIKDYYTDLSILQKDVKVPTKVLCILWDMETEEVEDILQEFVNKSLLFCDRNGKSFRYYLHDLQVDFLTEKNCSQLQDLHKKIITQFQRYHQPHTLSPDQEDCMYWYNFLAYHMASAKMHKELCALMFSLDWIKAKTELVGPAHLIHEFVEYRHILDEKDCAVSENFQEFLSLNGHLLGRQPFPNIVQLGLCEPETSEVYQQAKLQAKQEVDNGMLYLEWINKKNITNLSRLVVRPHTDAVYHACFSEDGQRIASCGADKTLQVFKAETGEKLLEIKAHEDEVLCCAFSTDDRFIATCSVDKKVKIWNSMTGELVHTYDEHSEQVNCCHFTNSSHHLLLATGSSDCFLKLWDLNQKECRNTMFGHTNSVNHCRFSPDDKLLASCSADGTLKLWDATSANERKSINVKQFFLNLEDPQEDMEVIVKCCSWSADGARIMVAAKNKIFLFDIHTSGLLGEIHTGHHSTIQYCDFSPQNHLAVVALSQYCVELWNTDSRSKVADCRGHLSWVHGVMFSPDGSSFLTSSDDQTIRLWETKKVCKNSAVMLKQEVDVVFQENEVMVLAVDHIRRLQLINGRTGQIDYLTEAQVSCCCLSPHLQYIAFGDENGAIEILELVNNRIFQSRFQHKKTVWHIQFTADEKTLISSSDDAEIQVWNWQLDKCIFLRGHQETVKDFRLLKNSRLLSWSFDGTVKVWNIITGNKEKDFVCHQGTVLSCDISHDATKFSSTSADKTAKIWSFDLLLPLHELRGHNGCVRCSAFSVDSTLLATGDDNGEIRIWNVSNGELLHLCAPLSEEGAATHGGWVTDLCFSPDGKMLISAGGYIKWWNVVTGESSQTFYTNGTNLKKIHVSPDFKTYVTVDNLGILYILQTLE
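Assay system: Apoptosome proteins | Medium: pH 7.5 Hepes buffer with CHAPS, BSA, DTT | Also added: Cytochrome c and DEVD-Rh110 substrate | Times: 30 min plus 50 min, RT | Detection: Rhodamine 110 fluorescence at Ex 480/Em 540 nm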
SENP7 block: SENP7 protease inhibition. Q9BQF6. actives 1.5% (n = 330,000). AID 434973. inhibition, % at 5 µM. recombinant SENP7, Z-RLRGG-aminoluciferin luminescence, 40 min;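 active = inhibition above about 50% at the single test dose, limit read from the data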;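 also: plate controls were DMSO with enzyme for no effect and no enzyme buffer wells for full effect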
Apaf-1 inh conf: confirmation of Apaf-1 inhibitors | shares compounds with Apaf-1 inh | reconstituted apoptosome, caspase-3 DEVD-Rh110 fluorescence | inhibition, % at 20 µM | AID 504614 | actives 25% (n = 1,800);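 active = mean inhibition of at least 40% at 20 µM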;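 also: plate controls were DMSO wells for no effect and DEVD-CHO caspase inhibitor control wells for full effect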
Rh110 interf inh: Rh110 signal interference in Apaf-1 inhibitor counter-screen. shares compounds with Apaf-1 inh. Rh110 fluorescence interference, quenched caspase reaction. activation (fluorescence interference), % at 20 µM. 1,800 tested, under 10 active. AID 504615;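 active = signal rise of 40% or more at 20 µM, treated as a fluorescence artifact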
Fluor interf inh: shows fluorescence interference in the Apaf-1 inhibitor assay format | shares compounds with Apaf-1 inh | fluorescence interference counterscreen, Apaf-1 assay format | IC50, µM | 460 tested, under 10 active; call rule not given here
* hit, by the source's call; i = inactive; nt = not tested or not shown.

SMILES	SENP8 block-1	UBC13 polyUb	SENP6 block	SENP8 block-2	Apaf-1 inh	SENP7 block	Apaf-1 inh conf	Rh110 interf inh	others
CN1N=C(C(C)(C)C)CC1=O	-4.4	-8.2	5.0	nt	41.1*	1.3	10.8	7.4
CN(C)CC/C=C1\c2ccccc2Sc2ccc(Cl)cc21	-4.8	11.8	-14.0	-1.4	49.1*	-13.0	15.5	5.5
Cc1cccc(N2CCN(C(=O)c3cc4cc(F)ccc4[nH]3)CC2)c1C	-1.5	-6.7	-7.0	-24.5	42.0*	3.2	27.2	4.7
CCN(CC)CCOC(=O)c1ccc(NC(=O)CCCN2C(=O)S/C(=C/c3ccc(OC)cc3)C2=S)cc1	-9.2	22.5	8.9	21.1	44.1*	1.4	26.9	6.9
Cc1cc(C)c2nc(N(CCN(C)C)C(=O)c3ccc(S(=O)(=O)N(C)CC4CCCO4)cc3)sc2c1 (stereo not drawn)	0.0	1.5	-4.8	7.6	48.7*	0.8	9.8	7.2
Cc1ccc(NC(=O)c2cc(S(=O)(=O)NCCC3=CCCCC3)ccc2F)cc1F	-7.3	-1.1	4.5	17.7	5.6	-0.6	nt	nt
CCN(c1ccccc1)S(=O)(=O)c1cc(C(=O)NCC(c2ccc(OC)cc2)N(C)C)ccc1C (stereo not drawn)	nt	nt	nt	-3.8	nt	nt	nt	nt
COc1ccc(NC(=O)C2Cc3c(-c4cccc(F)c4)ccnc3O2)cn1 (stereo not drawn)	nt	nt	nt	4.5	nt	nt	nt	nt
COc1ccc(OCCNc2c([N+](=O)[O-])c(=O)oc3ccccc23)cc1	1.1	-9.2	7.8	17.6	73.3*	4.6	87.4*	-2.5	Fluor interf inh=>100
Cc1nn(-c2ccccc2)c2c1C(c1ccccc1)C(C#N)=C(N)O2 (stereo not drawn)	3.7	-30.9	46.1	2.3	96.5*	52.1*	14.6	-2.1
CCCCC[n+]1ccn(C2=C([O-])c3ccccc3C(=O)/C2=N\S(=O)(=O)c2ccccc2)c1	22.4	-90.8	25.3	67.4*	52.9*	18.4	62.5*	7.9	Fluor interf inh=>100
CN(C)CCCN1c2ccccc2Sc2ccc(Cl)cc21	-5.2	18.2	-10.1	-9.4	42.5*	-5.6	15.5	7.6
COC1=C(Nc2ccc(C)cc2)C(=O)c2ccccc2C1=O	4.6	-135.1	30.1	-50.9	61.5*	11.9	10.9	0.5
CC(C)=CCC[C@H](C)C[C@@H]1CC2=C(C(=O)OC(C)(C)O2)[C@@H](c2ccc(F)cc2)O1	nt	nt	nt	11.4	nt	nt	nt	nt
CSc1ccc(NC(=O)C2(C)CCN2C(=O)c2sccc2C)cc1 (stereo not drawn)	nt	nt	nt	18.1	nt	nt	nt	nt
CC(C)(C)c1ccc(S(=O)(=O)NC(=O)C2(C)CCN2C(=O)Cc2ccc(-c3ccccc3)cc2)cc1 (stereo not drawn)	nt	nt	nt	29.1	nt	nt	nt	nt
CCOc1c(O)ccc(/C=C2\SC(=S)NC2=O)c1[N+](=O)[O-]	7.5	-45.1	23.5	34.6	55.5*	4.7	55.0*	4.8	Fluor interf inh=>100
CCOc1cc(C(=O)Nc2cc(C)on2)cc(OCC)c1OCC	-1.8	6.6	-1.7	10.3	4.1	-6.9	nt	nt
COC(=O)C1=C(C)N(Cc2ccccc2)C(=NCc2ccc(OC)cc2)N[C@H]1c1ccccc1	-4.2	43.8	-32.1	-33.2	51.3*	6.5	12.1	6.1
COc1cc(OC)c2c(-c3ccccc3)cc(=O)oc2c1C(CCN1CCOCC1)c1ccc(N(C)C)cc1 (stereo not drawn)	nt	nt	nt	-27.7	51.5*	5.1	10.5	-2.1
CC(C)(C)Cc1c(-c2ccc(C#N)cc2)nc2c(Cl)cc(C(F)(F)F)cn12	nt	nt	nt	-30.8	nt	nt	nt	nt
N#Cc1cnc(=S)n(-c2cc(C(F)(F)F)cc(C(F)(F)F)c2)c1N	nt	nt	nt	-5.5	nt	nt	nt	nt
Cc1cc(C)n2cc(COc3ccc4ccccc4c3)nc2n1	-13.3	8.6	-2.5	-416.5	0.0	0.4	nt	nt
O=C(Oc1ccc[nH]c1=O)c1cc([N+](=O)[O-])cc([N+](=O)[O-])c1	65.9*	-10.3	88.2*	31.9	93.4*	43.3	12.4	6.5
CCC(=O)NC(c1ccc(C)cc1)c1ccc2cccnc2c1O (stereo not drawn)	5.4	-21.3	-6.2	5.9	-4.6	4.9	nt	nt
SMILES	SENP8 block-1	UBC13 polyUb	SENP6 block	SENP8 block-2	Apaf-1 inh	SENP7 block	Apaf-1 inh conf	Rh110 interf inh	others
O=C(Cc1ccccc1)Nc1nc(=O)c2ccccc2s1	-5.7	-3.9	-4.3	22.1	2.4	-0.7	nt	nt
CC(C)(C)NC(=O)C(c1ccc(O)cc1)N(Cc1ccc2c(c1)OCO2)C(=O)CCl (stereo not drawn)	nt	nt	nt	2.1	nt	nt	nt	nt
Cc1ccc(NC2=C(NC(=O)c3ccccc3)C(=O)c3ccccc3C2=O)cc1Cl	15.5	-119.1	35.1	62.1*	67.3*	5.5	64.4*	6.7	Fluor interf inh=>100
O=C(NCc1ccc(F)cc1)c1cc(C2CCCCN2C(=O)c2ccc(Cl)cc2)on1 (stereo not drawn)	nt	nt	nt	20.4	nt	nt	nt	nt
CC1CCN(C2=C(NS(=O)(=O)c3ccccc3)C(=O)c3ccccc3C2=O)CC1	17.4	-61.6	48.8	33.0	60.0*	17.2	34.2	6.4
CC(C)[n+]1ccn(C2=C([O-])c3ccccc3C(=O)/C2=N\S(=O)(=O)c2ccccc2)c1	16.2	-57.6	42.6	86.1*	46.2*	16.4	68.3*	3.1	Fluor interf inh=>100
CCOC(=O)C1CCCN(C2=C(NS(=O)(=O)c3ccc(Br)cc3)C(=O)c3ccccc3C2=O)C1 (stereo not drawn)	16.3	-83.9	42.9	57.6*	67.0*	38.7	48.1*	20.9
COc1cccc(C=NNC(=O)CCCC(=O)NN=Cc2cccc(OC)c2)c1	nt	nt	nt	2.3	nt	nt	nt	nt
O=C(O)CC1S/C(=N/N=C/c2ccc(-c3ccc(Cl)cc3[N+](=O)[O-])o2)NC1=O (stereo not drawn)	9.2	-48.5	29.7	35.4	52.1*	2.0	29.0	4.5
O=C(CCOc1ccccc1)Nc1cccc([N+](=O)[O-])c1	-4.7	4.5	-7.9	6.8	-38.5	2.1	nt	nt
CCOC(=O)C1=C[C@@H](C(C)(C)C)N(S(=O)(=O)c2ccc(C)cc2)[C@H]1c1ccc(C)cc1	nt	nt	nt	11.2	nt	nt	nt	nt
CC(C)(C)C(=O)[C@@H]1[C@@H]2C(=O)N(C3CCCCC3)C(=O)[C@@H]2[C@H]2c3ccccc3C=CN12	6.7	-16.3	20.3	-91.2	63.7*	-0.1	59.9*	4.1	Fluor interf inh=>100
